# Screening results as filed in PubChem BioAssay.
# Hits are enriched below; roughly 9.8% of the tested compounds scored in any of these assays.
# WT yeast gro inh: growth inhibition of WT strain, primary screen, mitochondrial fusion inhibitor project, WT and mutant strains, chemical genetic; mitochondrial fusion phenotypic screen; inhibition, % at 10 µM; 190,000 compounds, 2.1% hits; AID 1362, 2008; in the data active means inhibition above about 58%; tested in S. cerevisiae
# m-calpain inh: inhibitors of pig calpain II, primary screen, biochemical, fluorogenic peptide substrate, 1536-well. AID 1236, 2008. 220,000 compounds, 0.37% hits. purified calpain II, 30 min. inhibition, % at 16 µM;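 active means inhibition above about 50%, limit read from the data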
# PMI act: activators of human PMI, primary screen, biochemical, fluorescence intensity, near-Km mannose 6-phosphate; 190,000 compounds, 0.005% hits; purified human PMI, coupled resazurin fluorescence, 20 min; hits give high values; 1 = vehicle control, 0 substrate-free wells; Mannose-6-phosphate isomerase (Homo sapiens), P34949; activation factor at 20 µM;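 active means activation factor of 2 or more at 20 µM, relative to plate controls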
# PMI act satM6P: human PMI activators, high substrate, primary screen, biochemical, fluorescence intensity, near-saturating mannose 6-phosphate; Mannose-6-phosphate isomerase (Homo sapiens), P34949; coupled PMI enzyme assay, resazurin fluorescence, 20 min; hits give high values; 1 = untreated enzyme, 0 = substrate-free blank; activation factor at 20 µM; 190,000 compounds, 0.34% hits; AID 1216, 2008;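 active means activation factor of 2 or more at 20 µM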
#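 Test system: Human PMI in coupled enzyme assay | Input: 15 ng/mL PMI | Medium: HEPES-buffered pH 7.4 with magnesium and detergent | Compound: One concentration, 20 µM, in 1% DMSO | Incubation: Enzyme reaction with compound 20 min at room temperature | Detection: Diaphorase-driven resazurin-to-resorufin fluorescence, excitation 544, emission 590 nm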
# Rad51 HR inh: human RAD51 strand exchange inhibitors, primary screen, biochemical, fluorescence; AID 1385, 2008; hRad51 DNA strand exchange, fluorescence dequenching; DNA repair protein RAD51 homolog 1 (Homo sapiens), Q06609; inhibition, % at 10 µM; 200,000 compounds, 0.085% hits;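 active means inhibition above 40% at the single screening dose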;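 further: 0% = DMSO control wells and 100% = blanks with heterologous ssDNA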
# Target sequence (Q06609 whole entry, looked up): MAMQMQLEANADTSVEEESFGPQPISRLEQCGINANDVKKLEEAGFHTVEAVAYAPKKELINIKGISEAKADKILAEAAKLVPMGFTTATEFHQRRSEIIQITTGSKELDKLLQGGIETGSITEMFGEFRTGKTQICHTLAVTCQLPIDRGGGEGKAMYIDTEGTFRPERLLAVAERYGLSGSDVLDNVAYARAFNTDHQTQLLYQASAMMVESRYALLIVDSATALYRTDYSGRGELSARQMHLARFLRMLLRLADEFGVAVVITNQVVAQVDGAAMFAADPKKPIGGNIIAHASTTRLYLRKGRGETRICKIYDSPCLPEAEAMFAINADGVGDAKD
#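 System: human Rad51 nucleoprotein filaments preassembled on unlabelled ssDNA. Reagent: labelled 47-mer dsDNA for strand exchange. Schedule: 30-min compound preincubation and 15-min exchange, both room temperature. Measured by: FRET fluorescence dequenching, excitation 485 nm, emission 520 nm. Read-out: Fluorescence-based percent inhibition, control- and blank-normalised. Benchmarks: plate controls and plate blanks.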
# L major viab: Leishmania major promastigote growth inhibition, primary screen; Leishmania major promastigotes, resazurin fluorescence viability; inhibition, % at 10 µM; 200,000 compounds, 9% hits; in the data active means inhibition above about 50%;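 further: promastigotes grown with compound for 44 hours at 28 °C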
# Numbers without * were called inactive; . = not tested or not shown.
SMILES,WT yeast gro inh,m-calpain inh,PMI act,PMI act satM6P,Rad51 HR inh,L major viab
CCCOc1ccc(/C=N/NC(=O)C2CCCN2S(=O)(=O)c2ccc(Cl)cc2)cc1 (stereo not drawn),-4,10,0.7,0.8,0,59*
COc1ccc(N2CCN(CC(O)COc3ccc4c(c3)CCC4)CC2)cc1 (stereo not drawn),-4,18,1,1,2,92*
CS(=O)(=O)N(CC(=O)N1CCN(c2ccccc2F)CC1)C1CCCCC1,-2,-9,0.9,1,2,-3
COCCNCCCOc1ccc(Br)cc1Cl,4,9,1.1,1.1,.,81*
COc1ccc(CNC(=O)C2CC(=O)N(c3ccc(OCC(=O)N4C(C)CCCC4C)cc3)C2)cc1 (stereo not drawn),64*,14,1,1,7,5
O=C(C1=C[C@@H](c2ccc(Br)cc2)C[C@@H](OCc2ccc(CO)cc2)O1)N1CCN(Cc2ccccc2)CC1,20,25,0.8,0.8,-8,12
CCSc1nnc(NC(=O)CSc2nnc(CNC(=O)c3ccccc3F)o2)s1,-5,4,1.4,1.9,6,85*
CC(=O)c1c(C)[nH]c(C(=O)OCC(=O)Nc2ccc(Cl)cc2[N+](=O)[O-])c1C,11,-11,0.9,0.9,5,-9
Cn1c(=O)c2c(nc(CN3CCN(CCO)CC3)n2Cc2cccc3ccccc23)n(C)c1=O,-4,19,0.9,1,-7,99*
O=c1[nH]c(CN2CCN(S(=O)(=O)c3cccs3)CC2)nc2c(Br)cc(Br)cc12,24,-23,1,1,-2,11
CCN(CC)S(=O)(=O)c1cc(NS(=O)(=O)c2cccc(C(=O)O)c2)ccc1C,-9,-4,1.3,1.3,13,-5
CC(C)(C)c1ccc(CSc2nnc(-c3ccccn3)n2Cc2ccco2)cc1,64*,5,1,1,.,35
CCOc1ccc(-n2c(C)cc(C(=O)CCl)c2C)cc1,1,16,1.1,0.9,-1,100*
Clc1cccc(-c2nc(NCCN3CCOCC3)c3ccccc3n2)c1,11,6,0.9,0.9,1,75*
Fc1cccc(CO/N=C/c2c(-c3ccccc3)nc3ccc(Cl)cn23)c1,14,-41,1,1,17,4
O=C1OC(COc2ccc(Br)cc2)CN1c1ccccc1 (stereo not drawn),.,-15,.,.,20,.
Cc1onc(-c2ccccc2)c1C(=O)N/N=C/C(Br)=C/c1ccccc1,82*,29,0.8,0.8,26,12
O=C(N/N=C/c1ccccc1)c1sccc1OCc1ccc(F)cc1,6,18,1.1,1.1,0,92*
COc1ccccc1OCCCOc1ccc(C)cc1Br,53,-6,0.9,0.9,-46,0
CCCN1C2CCCC1CC(NC(=S)Nc1cccc(C)c1C)C2 (stereo not drawn),.,27,.,.,25,.
Cc1nn(C(C)C)c(C)c1CN1CCCC(C(=O)c2cccc(OC(C)C)c2)C1 (stereo not drawn),4,-24,0.9,1,10,20
COc1ccc(-n2nnnc2SCC(=O)Nc2ccccc2N2CCOCC2)cc1OC,3,21,0.9,1,8,93*
Cc1ccccc1N=Nc1c(C)[nH]n(-c2ccccc2)c1=O,-6,11,0.9,0.9,-5,-6
O=C(CN1CCCC1)Nc1ccc([N+](=O)[O-])cc1Cl,-7,-25,1.1,1,17,-3
Cc1nnc(NC(=O)c2ccc3ccccc3n2)s1,9,8,1.2,1.1,.,17
SMILES,WT yeast gro inh,m-calpain inh,PMI act,PMI act satM6P,Rad51 HR inh,L major viab
COc1ccc(-c2cnc(N)n2C)cc1,-17,-3,0.8,0.9,-1,0
COC(=O)c1sccc1NC(=S)N1CCN(c2cccc(C)c2C)CC1,74*,-5,1,1,18,0
CCn1c2ccccc2c2cc(/C=N/NC(=O)c3cccc(C)c3)ccc21,73*,19,0.9,0.9,0,2
Cc1ccc2c(c1)S/C(=C/c1ccc[n+](C)c1)N2CCO,18,1,0.9,0.9,-427,70*
O=[N+]([O-])c1ccc(OCCCCN2CCCCC2)cc1,0,5,1,1.1,-8,89*
O=C1Nc2ccc(Br)cc2/C1=C/C1CC=CCC1 (stereo not drawn),78,-13,1,1,2,99*
CCOCCCNC(=S)N1CCC(NC(=O)C23CC4CC(CC(C4)C2)C3)CC1,-11,16,1,1,8,63*
CN1CCN(C2=Cc3ccccc3Sc3cc(F)c(Cl)cc32)CC1,98*,-43,1.1,1,-4,93*
O=C(NCc1ccc(/C=c2\sc3n(c2=O)CCN=3)o1)C(=O)Nc1ccccc1,-11,-83,0.8,0.5,-19,-6
C/C(=N/NC(=O)CNC(=O)/C=C/c1ccco1)c1ccc(Cl)cc1,-2,-106,0.9,1,5,-5
O=C(NCc1cccnc1)c1cc(Sc2ccccc2Cl)nc2ccccc12,-29,8,0.9,1,4,78*
Cc1ccc([N+](=O)[O-])cc1S(=O)(=O)NCCc1c(C)[nH]c2ccccc12,2,0,0.8,0.9,.,96*
CC(Sc1nnnn1C)C(=O)Nc1ccc2c(c1)OCCO2 (stereo not drawn),-5,-19,0.9,1,-19,10
COC(=O)C1(Cc2ccc(O)c(CC3OC3(C)C)c2)OC(=O)C(O)=C1c1ccc(O)cc1 (stereo not drawn),.,0,.,.,0,.
COCc1ccc(C(=O)N2CCCC(CCC(=O)NCc3ccccc3F)C2)o1 (stereo not drawn),2,22,1,1,18,0
CC(C)Oc1ccc(/C=N/NC(=O)C2CCCN2S(=O)(=O)c2ccc(Cl)cc2)cc1 (stereo not drawn),32,18,0.8,0.8,4,60*
C=CCOc1nc2c(c(=O)n(C)c(=O)n2C)n1Cc1c(Cl)cccc1Cl,-1,-9,1.1,1,-2,64*
Cc1ccc(/C=N/NC(=O)c2ccccc2OCc2ccc(F)cc2)o1,5,10,1,1,.,9
CN1CCN(c2nc(-c3ccccc3)cc(C(F)(F)F)n2)CC1,21,-44,1.1,1,-1,1
Brc1ccccc1CN1CCC(N2CCCCC2)CC1,-4,4,1,1,-9,100*
CCC(C)(C)NC(=O)CCCSc1nc2ccccc2s1,9,5,1,1,-12,4
CCNC(=O)c1cc(Cl)ccc1OC,1,11,1,1.1,9,56*
